Key:
Assay type in all cases: cell-based
[1] = molecular target: T1, Kir1.1 (S44D) (Rattus norvegicus, UniProt P35560, S44D); experiment: Tl+ flux assay, tetracycline-inducible Kir1.1-S44D T-REx-HEK-293 cells; details: IC50 Kir1.1, Tl+ flux, mean ± SEM (n = 3)
T1 sequence (P35560 1-391 S44D): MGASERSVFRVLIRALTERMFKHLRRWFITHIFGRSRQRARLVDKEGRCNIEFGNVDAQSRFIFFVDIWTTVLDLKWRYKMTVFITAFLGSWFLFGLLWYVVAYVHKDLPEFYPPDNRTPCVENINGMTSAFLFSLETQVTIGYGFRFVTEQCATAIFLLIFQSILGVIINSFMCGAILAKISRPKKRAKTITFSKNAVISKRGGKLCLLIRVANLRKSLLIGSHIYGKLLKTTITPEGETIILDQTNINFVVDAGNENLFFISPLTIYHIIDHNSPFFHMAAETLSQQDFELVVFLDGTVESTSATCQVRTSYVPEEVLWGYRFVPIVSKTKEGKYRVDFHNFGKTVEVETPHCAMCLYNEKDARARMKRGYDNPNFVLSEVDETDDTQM
How it was run: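 Monoclonal C1 T-REx-HEK-293 Kir1.1-S44D cells were grown in DMEM with 10% FBS, penicillin/streptomycin, 5 μg/mL blasticidin S and 250 μg/mL hygromycin. Channel expression was induced overnight with tetracycline. Cells were loaded with FluoZin-2 and pre-treated with test compound from 1:3 serial dilutions. Extracellular Tl+ was then added and fluorescence imaged kinetically at 20–23°C. CRC, mean ± SEM, n = 3.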

[2] = molecular target: T2, Kir3.1/3.2 (GIRK) (Homo sapiens, UniProt P48051+P48549); experiment: Whole-cell patch clamp, Kir3.1/3.2 in transfected HEK-293 cells
T2 sequence (P48549 1-501): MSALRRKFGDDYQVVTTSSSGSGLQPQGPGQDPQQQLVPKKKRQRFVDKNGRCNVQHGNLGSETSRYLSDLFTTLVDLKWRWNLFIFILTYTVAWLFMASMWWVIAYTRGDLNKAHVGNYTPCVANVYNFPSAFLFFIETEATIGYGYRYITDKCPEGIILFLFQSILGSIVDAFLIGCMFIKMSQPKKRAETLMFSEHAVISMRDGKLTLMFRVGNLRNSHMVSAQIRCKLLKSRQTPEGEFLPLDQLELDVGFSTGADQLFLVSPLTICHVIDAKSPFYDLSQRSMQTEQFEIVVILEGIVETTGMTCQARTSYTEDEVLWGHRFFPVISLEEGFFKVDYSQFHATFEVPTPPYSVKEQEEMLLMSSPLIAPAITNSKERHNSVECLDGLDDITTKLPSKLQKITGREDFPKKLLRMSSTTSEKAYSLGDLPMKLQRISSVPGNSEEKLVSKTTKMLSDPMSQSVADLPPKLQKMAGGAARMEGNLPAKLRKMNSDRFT
T2 sequence (P48051 1-423): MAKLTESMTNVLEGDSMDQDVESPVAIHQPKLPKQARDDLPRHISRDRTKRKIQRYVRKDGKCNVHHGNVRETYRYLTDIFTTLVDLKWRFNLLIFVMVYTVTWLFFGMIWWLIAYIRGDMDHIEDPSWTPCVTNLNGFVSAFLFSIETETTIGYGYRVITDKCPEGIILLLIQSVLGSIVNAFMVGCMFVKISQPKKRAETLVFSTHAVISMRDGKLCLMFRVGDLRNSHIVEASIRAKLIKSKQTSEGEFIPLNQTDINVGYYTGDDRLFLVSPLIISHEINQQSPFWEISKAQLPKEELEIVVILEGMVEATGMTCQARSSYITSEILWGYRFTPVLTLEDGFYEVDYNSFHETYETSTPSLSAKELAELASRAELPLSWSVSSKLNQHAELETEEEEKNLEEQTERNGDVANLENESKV
How it was run: (§1)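 HEK-293 cells were transiently co-transfected with channel plus an EGFP marker (Lipofectamine). Pipette: 135 mM KCl, 2 mM MgCl2, 1 mM EGTA, 10 mM HEPES, 2 mM Na2ATP, pH 7.3. Bath: 135 mM NaCl, 5 mM KCl, pH 7.4; some runs used 50 mM KCl. Held at −75 mV and ramped −120 to 120 mV every 5 s, at 20–23°C. Test compound was bath-applied for 2–10 min, then 2 mM BaCl2. CRC n = 4–7. τ taken from the time course.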

[3] = molecular target: T3, Kir2.3 (Homo sapiens, UniProt P48050); experiment: Whole-cell patch clamp, T-REx-HEK-293-Kir2.3 cells
T3 sequence (P48050 1-445): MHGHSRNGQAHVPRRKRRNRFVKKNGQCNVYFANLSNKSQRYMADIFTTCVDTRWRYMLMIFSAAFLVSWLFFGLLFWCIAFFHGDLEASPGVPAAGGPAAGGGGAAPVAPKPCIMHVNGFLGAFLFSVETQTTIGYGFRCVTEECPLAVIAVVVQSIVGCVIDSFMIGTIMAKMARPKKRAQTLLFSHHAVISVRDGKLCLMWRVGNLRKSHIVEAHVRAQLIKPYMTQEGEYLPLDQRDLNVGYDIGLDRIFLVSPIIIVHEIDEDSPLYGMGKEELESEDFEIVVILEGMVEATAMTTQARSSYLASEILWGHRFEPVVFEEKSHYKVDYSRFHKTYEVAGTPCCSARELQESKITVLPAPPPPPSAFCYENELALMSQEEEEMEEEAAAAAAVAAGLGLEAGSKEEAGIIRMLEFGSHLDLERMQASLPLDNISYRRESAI
How it was run: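 Monoclonal T-REx-HEK-293-Kir2.3 cells were patched after overnight induction with tetracycline (1 μg/mL). Pipette: 135 mM KCl, 1 mM MgCl2 (reduced against rundown), 1 mM EGTA, 10 mM HEPES, 2 mM Na2ATP, pH 7.3. Bath: 135 mM NaCl, 5 mM KCl, pH 7.4. Held at −75 mV and ramped −120 to 120 mV every 5 s, at 20–23°C. Test compound was bath-applied, then 2 mM BaCl2. CRC n = 4–6. τ taken from the time course.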

[4] = molecular target: T4, wild type Kir7.1 (Homo sapiens, UniProt O60928); experiment: Whole-cell patch clamp, wild type Kir7.1 in transfected HEK-293 cells
T4 sequence (O60928 1-360): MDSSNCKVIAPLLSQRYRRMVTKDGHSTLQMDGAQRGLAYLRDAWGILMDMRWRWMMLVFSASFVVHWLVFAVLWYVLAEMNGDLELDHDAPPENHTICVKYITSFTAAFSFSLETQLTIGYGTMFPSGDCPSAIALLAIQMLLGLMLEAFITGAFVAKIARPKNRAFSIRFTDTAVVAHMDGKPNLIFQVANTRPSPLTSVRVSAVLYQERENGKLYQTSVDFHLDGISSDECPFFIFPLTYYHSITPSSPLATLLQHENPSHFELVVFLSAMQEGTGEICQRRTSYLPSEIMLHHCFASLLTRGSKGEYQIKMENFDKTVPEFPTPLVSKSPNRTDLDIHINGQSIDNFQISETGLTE
How it was run: as §1

[5] = whole-cell patch clamp, 30 μM, mean ± SEM, n = 4

- IC50 [1]: 10.8 ± 3.8 µM
- IC50 [2]: 1300 nM
- inhibition of GIRK ([2]; whole-cell patch clamp, HEK-293, 30 μM bath application): near complete inhibition
- time constant of inhibition of Kir3.1/3.2 ([2]; whole-cell patch clamp, HEK-293, 30 μM, mean ± SEM, n = 5): 16 ± 1 s
- IC50 ([3]; IC50 Kir2.3, whole-cell patch clamp, T-REx-HEK-293-Kir2.3): ~1000 nM
- time constant for inhibition of Kir2.3 [3, 5]: 23 ± 2 s
- IC50 ([4]; IC50 Kir7.1, whole-cell patch clamp, wild type Kir7.1, HEK-293): ~1000 nM
- effect on wild type Kir7.1 activity ([4]; whole-cell patch clamp, 10 μM, n = 4): near complete inhibition
- time constant for inhibition of Kir7.1 [4, 5]: 14 ± 2 s
SMILES: Cc1ccc(OCC(O)Cn2c(=N)n(Cc3ccccc3)c3ccccc32)cc1 (stereo not drawn) [Compound 1, 1-(3-benzyl-2-imino-2,3-dihydro-1H-benzo[d]imidazol-1-yl)-3-(p-tolyloxy)propan-2-ol]
